Test results reported in ChEMBL document CHEMBL1128448, “Synthesis and antifungal activity of new azole derivatives containing an N-acylmorpholine ring” (1995).
Converted amounts (≈) assume the structure as drawn.

Experiments:
Assay type in all cases: functional
Rattus norvegicus [1] = assay: In vivo evaluation of antifungal activity against vaginal candidosis in rat at dose 0.25 mg/kg on 15th day
Summary of the method: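 Groups of 10 female Wistar rats given estradiol 25 mg/kg sc on day -5, infected intravaginally with C. albicans by sterile swab on day 0; infection confirmed on day 3 by swab culture (TSB, then Sabouraud agar). Oral dosing once daily on days 3, 4, 5; vehicle controls. Vaginal swabs cultured on days 10 and 15; read-out % cured (culture-negative).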

Candida albicans [2] = assay: Evaluation of In vitro antifungal activity against Candida albicans 31 by broth macro dilution method
Summary of the method: (§1)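 Yeast MIC and MFC by broth macrodilution per NCCLS M27-P in RPMI-1640 buffered with 0.165 M MOPS. Fluconazole in sterile water, other drugs in DMSO. C. parapsilosis ATCC 22019 is the reference strain in each run. MIC is the lowest concentration with turbidity ≤ the 80% inhibition standard. For MFC, 0.04 mL from clear tubes is plated on Sabouraud agar; MFC is the lowest concentration giving ≤1 colony.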

Candida parapsilosis [3] = assay: Evaluation of In vitro antifungal activity against Candida parapsilosis C74 by broth macro dilution method; settings: Lodderomyces parapsilosis; summary of the method: as §1
Candida albicans [4] = assay: Evaluation of In vitro antifungal activity against Candida albicans C52 by broth macro dilution method; summary of the method: as §1
Candida parapsilosis [5] = assay: Evaluation of In vitro antifungal activity against Candida parapsilosis 2.07 by broth macro dilution method; settings: Lodderomyces parapsilosis; summary of the method: as §1
Candida albicans [6] = assay: Evaluation of In vitro antifungal activity against Candida albicans 406 by broth macro dilution method; summary of the method: as §1
Candida albicans [7] = assay: Evaluation of In vitro antifungal activity against Candida albicans C56 by broth macro dilution method; summary of the method: as §1
Rattus norvegicus [8] = assay: In vivo evaluation of antifungal activity against vaginal candidosis in rat at dose 0.1 mg/kg on 15th day
Summary of the method: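 Groups of 10 female Wistar rats given estradiol 25 mg/kg sc on day -5, then vaginally inoculated with C. albicans on day 0. Infection is confirmed by culture of day-3 swabs. Compound is dosed orally once daily on days 3–5; controls get vehicle. Cure is scored by culture of vaginal swabs taken on days 10 and 15.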

Aspergillus flavus = assay: In vitro evaluation of minimum inhibitory concentration against Aspergillus flavus 19
Summary of the method: (§2)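 Stocks are 800 μg/mL in 50% ethanol. Each plate gets 10 μL of inoculum at 10^5 cfu/mL. Incubation at 25 °C, 48 h for yeasts and 120 h for dermatophytes and molds. Organisms are ATCC strains or clinical isolates.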

Pichia kudriavzevii [9] = assay: Evaluation of In vitro antifungal activity against Candida krusei 70 by broth macro dilution method; summary of the method: as §1
[10] = system: Meyerozyma guilliermondii; assay: In vitro evaluation of minimum inhibitory concentration against Candida guilliermondii 26; summary of the method: as §2
Candida tropicalis [11] = assay: Evaluation of In vitro antifungal activity against Candida tropicalis 50 by broth macro dilution method; summary of the method: as §1
Pichia kudriavzevii [12] = assay: In vitro evaluation of minimum inhibitory concentration against Candida krusei 70; summary of the method: as §2
Mus musculus [13] = assay: In vivo evaluation of % survival rate after peroral administration on 9th day at dose 0.5 mg/kg(as a water solution in (hydroxypropyl -beta-cyclodextrin)); settings: route oral
Summary of the method: (§3)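 Groups of 10 male mice were infected iv with 0.2 mL of C. albicans at (2-8) × 10^7 cfu/mL. Oral doses were given at 1, 4 and 24 h post-infection. Vehicle-only controls were included, with at least 90% control mortality by day 3. Percent survival was recorded on days 3, 5, 7 and 9.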

Candida parapsilosis [14] = assay: Evaluation of In vitro antifungal activity against Candida parapsilosis ATCC 22019 by broth macro dilution method; settings: Lodderomyces parapsilosis; summary of the method: as §1
Trichophyton rubrum = assay: IIn vitro evaluation of minimum inhibitory concentration against Trichophyton rubrum 90; summary of the method: as §2
Aspergillus niger = assay: In vitro evaluation of minimum inhibitory concentration against Aspergillus niger 18; summary of the method: as §2
Candida parapsilosis [15] = assay: Evaluation of In vitro antifungal activity against Candida parapsilosis C292 by broth macro dilution method; settings: Lodderomyces parapsilosis; summary of the method: as §1
Candida parapsilosis [16] = assay: Evaluation of In vitro antifungal activity against Candida parapsilosis ATCC 141095 by broth macro dilution method; settings: Lodderomyces parapsilosis; summary of the method: as §1
Candida tropicalis [17] = assay: In vitro evaluation of minimum inhibitory concentration against Candida tropicalis 2.11; summary of the method: as §2
Mus musculus [18] = assay: In vivo evaluation of % survival rate after peroral administration on 7th day at dose 0.5 mg/kg; settings: route oral, 0.5 mg/kg
Mus musculus [19] = assay: In vivo evaluation of % survival rate after peroral administration on 7th day at dose 0.5 mg/kg(as a water solution in (hydroxypropyl -beta-cyclodextrin)); settings: route oral; summary of the method: as §3
[20] = system: Meyerozyma guilliermondii; assay: Evaluation of In vitro antifungal activity against Candida guilliermondii 26 by broth macro dilution method; summary of the method: as §1

C[C@H]1N(C(=O)c2ccc(C(F)(F)F)cc2)CCO[C@@]1(Cn1cncn1)c1ccc(F)cc1F (stereo in doubt; (-)-41)
Cure rate (Rattus norvegicus [1]): 60% | MFC (Candida albicans [2]): > 64 µg/mL | MIC (Candida albicans [2]): 0.125 µg/mL (≈ 0.268 µM) | MFC (Candida parapsilosis [3]): 8 µg/mL (≈ 17.2 µM) | MIC (Candida parapsilosis [3]): 0.5 µg/mL (≈ 1.07 µM) | MFC (Candida albicans [4]): > 64 µg/mL | MIC (Candida albicans [4]): 0.125 µg/mL (≈ 0.268 µM) | MFC (Candida parapsilosis [5]): > 64 µg/mL | MIC (Candida parapsilosis [5]): 1 µg/mL (≈ 2.14 µM) | MFC (Candida albicans [6]): > 64 µg/mL | MIC (Candida albicans [6]): 0.25 µg/mL (≈ 0.536 µM) | MFC (Candida albicans [7]): > 64 µg/mL | MIC (Candida albicans [7]): 0.125 µg/mL (≈ 0.268 µM) | Cure rate (Rattus norvegicus [8]): 20% | MIC (Aspergillus flavus): 40 µg/mL (≈ 85.8 µM) | MFC (Pichia kudriavzevii [9]): > 64 µg/mL | MIC (Pichia kudriavzevii [9]): 32 µg/mL (≈ 68.6 µM) | MIC [10]: 20 µg/mL (≈ 42.9 µM) | MFC (Candida tropicalis [11]): > 64 µg/mL | MIC (Candida tropicalis [11]): 16 µg/mL (≈ 34.3 µM) | MIC (Pichia kudriavzevii [12]): 40 µg/mL (≈ 85.8 µM) | survival at 0.5 mg/kg (Mus musculus [13]): 30% | MFC (Candida parapsilosis [14]): 4 µg/mL (≈ 8.58 µM) | MIC (Candida parapsilosis [14]): 2 µg/mL (≈ 4.29 µM) | MIC (Trichophyton rubrum): 10 µg/mL (≈ 21.4 µM) | MIC (Aspergillus niger): 80 µg/mL (≈ 172 µM) | MFC (Candida parapsilosis [15]): > 64 µg/mL | MIC (Candida parapsilosis [15]): 2 µg/mL (≈ 4.29 µM) | MFC (Candida parapsilosis [16]): > 64 µg/mL | MIC (Candida parapsilosis [16]): 32 µg/mL (≈ 68.6 µM) | MIC (Candida tropicalis [17]): 40 µg/mL (≈ 85.8 µM) | Survival (Mus musculus [18]): 70% | survival at 0.5 mg/kg (Mus musculus [19]): 60% | MFC [20]: > 64 µg/mL | MIC [20]: 8 µg/mL (≈ 17.2 µM)
